Sampled rows, rich in hits. Any-hit rate of the full collection: about 2.2%.
FXN GAA850 act: activators of GAA850 frataxin (FXN) promoter; AID 540364; 360,000 tested, 0.56% active; HEK293 lucGAA850 FXN promoter luciferase reporter, 24 h; percent of 10 µM SAHA response; activation, % at 6 µM;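 active = activation above the average of all compounds screened plus 3 SD, cutoff fixed separately per campaign, cut at about 7.5% in these data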;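 also: 0% = DMSO wells and 100% = 10 µM SAHA wells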
NR2E3 ag-1: human photoreceptor-specific nuclear receptor agonism; inhibition of corepressor binding, % at 3.98 µM; 360,000 tested, 0.35% active; Q9Y5X4; CHO-S Gal4-NCOR/VP16-NR2E3 two-hybrid, luciferase;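 active = inhibition above the mean of all tested compounds plus 3 SD, cut at about 70% in these data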;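 also: 0% = DMSO with NR2E3 transfected cells and 100% = cells lacking NR2E3 construct; higher means lower luciferase signal from less NR2E3 corepressor binding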
Target sequence (Q9Y5X4 whole entry, looked up, the tested form may be a part): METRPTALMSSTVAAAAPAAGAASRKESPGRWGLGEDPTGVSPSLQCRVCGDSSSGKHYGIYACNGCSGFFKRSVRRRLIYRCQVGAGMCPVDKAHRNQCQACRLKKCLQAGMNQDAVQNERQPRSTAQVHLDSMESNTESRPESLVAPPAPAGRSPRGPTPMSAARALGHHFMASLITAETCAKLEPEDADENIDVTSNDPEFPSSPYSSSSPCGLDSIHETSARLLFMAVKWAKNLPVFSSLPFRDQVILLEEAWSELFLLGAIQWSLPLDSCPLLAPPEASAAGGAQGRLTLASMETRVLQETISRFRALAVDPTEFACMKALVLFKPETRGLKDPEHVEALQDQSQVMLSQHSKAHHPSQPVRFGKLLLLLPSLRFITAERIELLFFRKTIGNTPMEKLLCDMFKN
Env fusion inh: blocks HIV Env-driven cell-cell fusion | HeLa-JRFL Env/CEM21 cell fusion, luciferase | inhibition, % at 12.3 µM | AID 651610 | 360,000 tested, 1.1% active;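 active = mean replicate inhibition score of at least 50 and every replicate individually at or above 50; inconclusive = only one of the two criteria met; inactive = mean below 50 and not all replicates reaching 50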;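 also: 0% = plate neutral controls and 100% = maraviroc near 300 nM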
NR2E3 ag-2: agonists of human nuclear receptor NR2E3. Q9Y5X4. GST-NR2E3/biotin-RetCOR TR-FRET, 1536-well. inhibition of corepressor binding, % at 4.78 µM. 320,000 tested, 0.12% active;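 active = percent inhibition above the cutoff of mean plus 3 SD of all tested compounds, set per screening campaign, cut at about 20% in these data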;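 also: 0% = DMSO wells and 100% = biotin wells as full block of FRET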
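Material: NR2E3–RetCOR corepressor complex / Amount: 1.35 nM GST-NR2E3 / Medium: Tris pH 7.5 / Compound: single nominal compound dose of 4.8 µM / Incubation: 5 h at 4 °C / Technique: TR-FRET, Eu(K)-anti-GST donor, streptavidin-D2 acceptor, ex 340, em 617/671 nm / Read-out basis: percent loss of FRET ratio relative to control wells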
V-ATPase pH: regulators of yeast V-ATPase proton transport; S. cerevisiae, pHLuorin cytosolic pH fluorescence; response, % at 10 µM; 350,000 tested, 0.37% active; in the data active = response mostly above about 7.3%, no sharp cut-off; inactive = mostly below about 5.4%; also: actives read high
GalR3 antagonist: antagonists of human GalR3 | HEK293 GalR3-CNG cAMP membrane potential fluorescence; galR3 body fused to GalR1 C-terminus | O60755 | inhibition, % at 3 µM | AID 651719 | 360,000 tested, 0.44% active;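 active = inhibition above the screen-wide average plus 3 SD, cut at about 13% in these data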;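 also: forskolin and galanin both at EC90 stimulate the cells; cAMP rise reported by CNG channel membrane potential dye signal; 0% = forskolin plus galanin with DMSO and 100% = forskolin alone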
Target sequence (O60755 1-299 limits assumed): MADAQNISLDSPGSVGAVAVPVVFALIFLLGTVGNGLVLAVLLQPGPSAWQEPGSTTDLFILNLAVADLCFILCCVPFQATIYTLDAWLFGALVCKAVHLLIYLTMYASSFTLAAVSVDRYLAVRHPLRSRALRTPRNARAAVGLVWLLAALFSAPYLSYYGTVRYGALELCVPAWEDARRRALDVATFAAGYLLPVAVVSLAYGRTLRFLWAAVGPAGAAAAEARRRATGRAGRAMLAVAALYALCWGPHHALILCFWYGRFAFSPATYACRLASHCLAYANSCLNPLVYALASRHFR
NR2E3 ag conf: NR2E3 agonism confirmed in two-hybrid assay. inhibition, % at 3.98 µM. AID 624378. CHO-S mammalian two-hybrid NR2E3-NCOR, luciferase luminescence. shares compounds with NR2E3 ag-1. 2,300 tested, 51% active;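 active = average inhibition above a cutoff equal to the mean inhibition of all tested compounds plus one SD, cut at about 70% in these data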;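 also: 0% = DMSO in NR2E3 cells and 100% = DMSO in cells lacking NR2E3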
GAL4-VP16 luc: reduces GAL4-VP16 reporter signal in NR2E3 counterscreen | shares compounds with NR2E3 ag-1 | CHO-S GAL4-VP16 luciferase reporter, luminescence | inhibition, % at 3.98 µM | 2,300 tested, 29% active;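 active = mean inhibition above a cutoff equal to the average over all tested compounds plus one standard deviation, cut at about 70% in these data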;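 also: luciferase from a UAS reporter driven by GAL4-VP16 transactivation; 0% = DMSO with VP16-transfected cells and 100% = DMSO with cells lacking VP16; higher means less reporter light so more repression of VP16 activity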
Active calls of the source: *; u = inconclusive; x = no result shown; [ ] = dose if it differs, or a comment.

SMILES | FXN GAA850 act | NR2E3 ag-1 | Env fusion inh | NR2E3 ag-2 | V-ATPase pH | GalR3 antagonist | NR2E3 ag conf | GAL4-VP16 luc
CN1CCN(C2=CC3=CC(=C(C#N)C#N)CCC3CC2)CC1 (stereo not given) | -1 | -14 | x | x | 35 | x | x | x
CCc1nc2ccc(C(=O)Nc3ccc(OC)c(OC)c3)cn2c1N(CC)Cc1ccc(OC)c(OC)c1 | 2 | -2 | 14 | x | x | -8 | x | x
COc1ccccc1NC(=O)NC1CCCc2ccccc21 (stereo not given) | 1 | -33 | 5 | -1 | -2 | -1 | x | x
CCC(=O)N1CCN(c2nc3ccccc3s2)CC1 | 5 | -107 | x | 2 | -2 | 2 | x | x
Cc1cccc(N2CCN(C(=O)C3CCC(CNS(=O)(=O)c4cccs4)CC3)CC2)c1C (stereo not given) | -2 | 49 | 38 | 6 | 2 | -7 | 36 | 51
Fc1cccc(Cl)c1/C=C/c1cnc2ccccc2n1 | 3 | -128 | -29 | 0 | 0 | -10 | x | x
C[C@H](CO)N1C[C@H](C)[C@H](CN(C)Cc2ccc3c(c2)OCO3)OCCCC[C@H](C)Oc2ccc(NC(=O)C3CCCCC3)cc2C1=O | x | x | -148[16.7 µM] | x | x | x | x | x
CCCSc1nc2cc(OC)c(OC)cc2c(=N)n1CCCN1CCOCC1 | 0 | -6 | 9 | 1 | -2 | 0 | x | x
Cc1ccc(NNC(=O)C(=O)N2CCCCC2)cc1 | 5 | 57 | -31 | 2 | 3 | -6 | 37 | 24
Cc1ccc(S(=O)(=O)N2[C@@H](c3ccc(Br)cc3)C(C(=O)O)=CC[C@H]2c2ccc(Cl)c(Cl)c2)cc1 | -1 | 76* | -16 | x | 1 | -6 | 74* | 42
CNC(=S)NN=C(C)CCCC(C)=NNC(=S)NC | 6 | 48 | -27 | x | 2 | -4 | -2 | -8
O=S(=O)(/C(=C\c1ccc(C(F)(F)F)cc1)c1nc2ccccc2[nH]1)c1ccccc1 | -2 | 91* | x | x | 6 | x | 96* | -12
C[C@@H]1CCCCO[C@@H](CN(C)S(=O)(=O)c2ccc(F)cc2)[C@H](C)CN([C@@H](C)CO)C(=O)c2cc(NS(=O)(=O)c3ccc(F)cc3)ccc2O1 | x | x | -92[16.7 µM] | x | x | x | x | x
CC(CNC(=O)c1cc(COc2ccc3ncccc3c2)on1)c1ccccc1 (stereo not given) | 0 | 105* | x | 0 | -4 | -2 | 96* | 80*
COc1ccccc1N(Cc1ccccc1)S(=O)(=O)c1cccc(C(=O)Nc2ccc(C)cn2)c1 | -2 | 57 | 42 | -1 | 3 | -5 | 0 | 4
CCc1ccc([C@@H]2CC=C(C(=O)O)[C@H](c3ccc(Cl)cc3)N2S(=O)(=O)c2ccc(C)cc2)cc1 | 0 | 76* | 4 | 4 | 5 | -4 | 56 | 40
Clc1c(Cl)c(Cl)c2n[nH]nc2c1Cl | 1 | 64 | -7 | -4 | -1 | 0 | 96* | 81*
C[C@@H]1CN([C@H](C)CO)C(=O)Cc2cc(NC(=O)CCCCCC(=O)Nc3ccccc3N)ccc2O[C@@H]1CN(C)S(=O)(=O)c1ccc(Cl)cc1 | x | x | 11[16.7 µM] | x | x | x | x | x
CC1(C(=O)Nc2ccc(Cl)c(Cl)c2)CCN1C(=O)Cc1ccc(-c2ccccc2)cc1 (stereo not given) | 1 | 68 | x | x | x | x | 93* | 73*
O=C(OC(c1ccccc1)c1nccc2ccccc12)c1ccccc1 (stereo not given) | -11 | 75* | -160 | x | 4 | -7 | 71* | 31
O=c1cc(O)c2sc(Nc3ccc(Cl)c(F)c3)nc2[nH]1 | 4 | -3 | 31 | 0 | 0 | -1 | x | x
CCCC(=O)Nc1ccc2c(c1)C(=O)N(C)[C@H]1CC[C@H](CC(=O)NCC3CCCCC3)O[C@@H]1CO2 | x | x | -6[16.7 µM] | x | x | x | x | x
CC(=NNC(=S)N1CCN(c2ccccn2)CC1)c1nccs1 | -14 | 90* | x | x | -1 | x | 42 | 46
COc1ccc(-n2c(C)cc(C(=O)COC(=O)c3ccc(O)cc3O)c2C)cc1 | 0 | 59 | x | 0 | -6 | -7 | 89* | 49
Cn1c(SCC(=O)N2CCCC2)nc2ccccc21 | 1 | 5 | -5 | 8 | -3 | 0 | x | x
SMILES | FXN GAA850 act | NR2E3 ag-1 | Env fusion inh | NR2E3 ag-2 | V-ATPase pH | GalR3 antagonist | NR2E3 ag conf | GAL4-VP16 luc
O=C(O)CCSc1nnc(-c2ccc3c(c2)OCO3)o1 | -8 | 53 | 69* | 2 | 3 | -1 | 30 | 40
Cc1cc(C(=O)Nc2cccc3c2O[C@H](CN(C)S(=O)(=O)c2ccccc2)[C@H](C)CN([C@H](C)CO)C3=O)n(C)n1 | x | x | -5[16.7 µM] | x | x | x | x | x
CCOc1ccccc1CNS(=O)(=O)c1ccc(-c2cnc(C3CC3)o2)cc1 | 0 | 85* | -18 | -4 | -1 | 12 | 69 | 54
CCOC(=O)C(=O)NNc1ccc(F)cc1 | 0 | 65 | 3 | 0 | 1 | 4 | 12 | -4
Fc1ccc(-n2nnnc2-c2cnc(-c3cccs3)nc2C(F)(F)F)cc1 | -11 | 88* | 77* | 0 | 1 | -4 | 92* | 69
CC(=O)Nc1ccc(NC(=O)c2ccc(CN3CCc4ccccc4C3)cc2)cc1 | 3 | -15 | 18 | 6 | 4 | -10 | x | x
O=C(Nc1ccc(OC(F)(F)F)cc1)C1CCCN(S(=O)(=O)c2cccnc2)C1 (stereo not given) | 1 | 49 | x | 1 | -174 | 0 | -19 | -12
Cc1cccc(C(=O)N[C@H](C(=O)Nc2ncc(C)s2)C(C)C)c1 | 1 | 85* | -324 | 1 | -3 | -1 | 98* | 23
CCc1c(C)nc2nc(SCc3ccccc3Cl)[nH]n2c1=O | 2 | 69 | -1 | -3 | 2 | -2 | 84* | 61
C[C@H](CO)N1C[C@H](C)[C@@H](CN(C)C(=O)NC2CCCCC2)OCCCC[C@H](C)Oc2ccc(NC(=O)Nc3cccc4ccccc34)cc2C1=O | x | x | -7[16.7 µM] | x | x | x | x | x
COc1cc(C(=O)NCCCN(C)C)ccc1OCC(=O)Nc1cccc(C(F)(F)F)c1 | 4 | -6 | 7 | -1 | 1 | -1 | x | x
Cc1cc(Nc2cccc(Cl)c2)nc(NCc2ccccc2)n1 | 0 | 93* | 58 | 2 | 8 | -5 | 96* | 76*
C[C@H](CO)N1C[C@H](C)[C@@H](CN(C)CC2CCCC2)Oc2cc(C#CC(C)(C)O)ccc2S1(=O)=O | x | x | 6[16.7 µM] | x | x | x | x | x
Cc1ccc(Cn2c(O)c(N=O)c3ccccc32)cc1 | 0 | 4 | 14 | 2 | 4 | -4 | x | x
c1ccc(CNc2ncnc3sccc23)cc1 | -1 | 91* | 21 | -3 | 0 | -7 | 80* | 53
